Measured values reported in ChEMBL document CHEMBL1156387, “Novel esters of glaucarubolone as inducers of terminal differentiation of promyelocytic HL-60 cells and inhibitors of 7,12-dimethylbenz[a]anthracene-induced preneoplastic lesion formation in mouse mammary organ culture” (J Nat Prod, 2001).

Assays:
HL-60 [1] = assay: Antiproliferative activity against human HL60 cells assessed as inhibition of [3H]thymidine incorporation after 4 days by liquid scintillation counter; assay type: functional, cell-based
Summary of the method: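 HL-60 cells in log phase diluted to 10^5 cells/mL, preincubated 18 h, then exposed to samples in DMSO (final 0.1% v/v; DMSO-only controls) for 4 days. Cells then pulsed with [3H]thymidine (0.5 μCi/mL, 65 Ci/mmol) for 18 h at 37 °C, 5% CO2, harvested onto glass fiber filters, scintillation counted; incorporation per 10^6 cells as % of DMSO control. IC50 from 5–7 concentrations in duplicate.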

HL-60 [2] = assay: Induction of cell differentiation in human HL60 cells assessed as superoxide anion production after 4 days by NBT reduction assay; assay type: functional, cell-based; conditions: HL-60, 96 h
Summary of the method: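 Cells diluted to 10^5/mL and recovered overnight were exposed 4 days to samples (0.1% v/v DMSO final). Cell suspension (10^6 cells) was mixed 1:1 with NBT 2 mg/mL plus TPA 1 μg/mL in PBS and held 1 h at 37 °C. Formazan-positive cells were counted microscopically among >200 cells. EC50 from 5–7 concentrations in duplicate; 1α,25-dihydroxyvitamin D3 served as reference.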

HL-60 [3] = assay: Cytotoxicity against human HL60 cells assessed as loss of membrane integrity after 4 days by trypan blue exclusion assay; assay type: functional, cell-based; conditions: HL-60, 96 h
Summary of the method: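 After 18 h recovery at 10^5 cells/mL, HL-60 cells were treated 4 days with samples (final DMSO 0.1% v/v). Cells were mixed 1:4 with trypan blue (0.2% w/v in PBS), held at least 5 min at room temperature and counted by hemocytometer. Viability was taken from duplicate samples; IC50 from 5–7 concentrations in duplicate.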

HL-60 [4] = assay: Selectivity index, ratio of cytotoxic IC50 to antiproliferative IC50 for human HL60 cells; assay type: functional
Summary of the method: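 Index = cytotoxic IC50 (trypan blue, 4-day HL-60 exposure) divided by antiproliferative IC50 ([3H]thymidine incorporation), each from dose–response with at least five points.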

Structure (SMILES): CC[C@](C)(OC(C)=O)C(=O)O[C@H]1C(=O)O[C@@H]2C[C@H]3C(C)=CC(=O)[C@@H](O)[C@]3(C)[C@H]3[C@@H](O)[C@H](O)[C@@]4(C)OC[C@]32[C@@H]14 [QUASSIMARIN]
- IC50 (HL-60 [1]): 60 nM
- EC50 (HL-60 [2]): 90 nM
- IC50 (HL-60 [3]): 130 nM
- Ratio IC50 (HL-60 [4]): 2.2

Structure (SMILES): CC1=CC(=O)[C@@H](O)[C@]2(C)[C@H]3[C@]4(O)OC[C@]35[C@H]([C@@H](C)[C@H]4O)[C@@H](OC(=O)CC(C)C)C(=O)O[C@@H]5C[C@@H]12
- IC50 (HL-60 [1]): 1000 nM
- EC50 (HL-60 [2]): > 2000 nM
- IC50 (HL-60 [3]): 1500 nM
- Ratio IC50 (HL-60 [4]): 1.5

Structure (SMILES): CC1=CC(=O)[C@@H](O)[C@]2(C)[C@H]3[C@]4(O)OC[C@]35[C@H]([C@@H](C)[C@H]4O)[C@@H](OC(=O)CC(C)(C)OP(=O)(O)O)C(=O)O[C@@H]5C[C@@H]12
- IC50 (HL-60 [1]): 700 nM
- EC50 (HL-60 [2]): 3000 nM
- IC50 (HL-60 [3]): 4400 nM
- Ratio IC50 (HL-60 [4]): 6.5

Structure (SMILES): CC1=CC(=O)[C@@H](O)[C@]2(C)[C@H]3[C@]4(O)OC[C@]35[C@H]([C@@H](C)[C@H]4O)[C@@H](OC(=O)CC(O)(CC(C)C)CC(C)C)C(=O)O[C@@H]5C[C@@H]12
- IC50 (HL-60 [1]): 40 nM
- EC50 (HL-60 [2]): > 50 nM
- IC50 (HL-60 [3]): 40 nM
- Ratio IC50 (HL-60 [4]): 1

Structure (SMILES): CC1=CC(=O)[C@@H](O)[C@]2(C)[C@H]3[C@]4(O)OC[C@]35[C@H]([C@@H](C)[C@H]4O)[C@@H](OC(=O)C(C)(C)CO)C(=O)O[C@@H]5C[C@@H]12
- IC50 (HL-60 [1]): 200 nM
- EC50 (HL-60 [2]): 500 nM
- IC50 (HL-60 [3]): 600 nM
- Ratio IC50 (HL-60 [4]): 3.1

Structure (SMILES): CC1=CC(=O)[C@@H](O)[C@]2(C)[C@H]3[C@]4(O)OC[C@]35[C@H]([C@@H](C)[C@H]4O)[C@@H](OC(=O)CC3(O)CCCC3)C(=O)O[C@@H]5C[C@@H]12
- IC50 (HL-60 [1]): 190 nM
- EC50 (HL-60 [2]): 130 nM
- IC50 (HL-60 [3]): 380 nM
- Ratio IC50 (HL-60 [4]): 2.1

Structure (SMILES): CC[C@@H](C)C(=O)O[C@H]1C(=O)O[C@@H]2C[C@H]3C(C)=CC(=O)[C@@H](O)[C@]3(C)[C@H]3[C@@H](O)[C@H](O)[C@]4(C)OC[C@]32[C@@H]14 [SIMALIKALACTONE D]
- IC50 (HL-60 [1]): > 200 nM
- EC50 (HL-60 [2]): > 200 nM
- IC50 (HL-60 [3]): 200 nM

Structure (SMILES): CC1=CC(=O)[C@@H](O)[C@]2(C)[C@H]3[C@]4(O)OC[C@]35[C@H]([C@@H](C)[C@H]4O)[C@@H](OC(=O)CC3(O)C(C)(C)CCC3(C)C)C(=O)O[C@@H]5C[C@@H]12
- IC50 (HL-60 [1]): 40 nM
- EC50 (HL-60 [2]): 25 nM
- IC50 (HL-60 [3]): 50 nM
- Ratio IC50 (HL-60 [4]): 1.3

Structure (SMILES): CC1=CC(=O)[C@@H](O)[C@]2(C)[C@H]3[C@]4(O)OC[C@]35[C@H]([C@@H](C)[C@H]4O)[C@@H](OC(=O)C(C)(C)C(=O)O)C(=O)O[C@@H]5C[C@@H]12
- IC50 (HL-60 [1]): 3200 nM
- EC50 (HL-60 [2]): > 7000 nM
- IC50 (HL-60 [3]): > 7000 nM
- Ratio IC50 (HL-60 [4]): >2.2

Structure (SMILES): CC1=CC(=O)[C@@H](O)[C@]2(C)[C@H]3[C@]4(O)OC[C@]35[C@H]([C@@H](C)[C@H]4O)[C@@H](OC(=O)C=C(C3CC3)C3CC3)C(=O)O[C@@H]5C[C@@H]12
- IC50 (HL-60 [1]): 200 nM
- EC50 (HL-60 [2]): 600 nM
- IC50 (HL-60 [3]): 750 nM
- Ratio IC50 (HL-60 [4]): 3.9

Structure (SMILES): CC[C@](C)(O)C(=O)O[C@H]1C(=O)O[C@@H]2C[C@H]3C(C)=CC(=O)[C@@H](O)[C@]3(C)[C@H]3C4(O)OC[C@]32[C@@H]1[C@@H](C)[C@H]4O (single isomer, unassigned) [GLAUCARUBINONE]
- IC50 (HL-60 [1]): 500 nM
- EC50 (HL-60 [2]): 1800 nM
- IC50 (HL-60 [3]): 1000 nM
- Ratio IC50 (HL-60 [4]): 2.1

Structure (SMILES): CC1=CC(=O)[C@@H](O)[C@]2(C)[C@H]3[C@]4(O)OC[C@]35[C@H]([C@@H](C)[C@H]4O)[C@@H](OC(=O)[C@@H](C)CO)C(=O)O[C@@H]5C[C@@H]12
- IC50 (HL-60 [1]): 600 nM
- EC50 (HL-60 [2]): 1900 nM
- IC50 (HL-60 [3]): 2500 nM
- Ratio IC50 (HL-60 [4]): 4.3

Structure (SMILES): CC[C@@](O)(CC(=O)O[C@H]1C(=O)O[C@@H]2C[C@H]3C(C)=CC(=O)[C@@H](O)[C@]3(C)[C@H]3[C@]4(O)OC[C@]32[C@@H]1[C@@H](C)[C@H]4O)C(C)C
- IC50 (HL-60 [1]): 11 nM
- EC50 (HL-60 [2]): 17 nM
- IC50 (HL-60 [3]): 13 nM
- Ratio IC50 (HL-60 [4]): 1.2

Structure (SMILES): CC1=CC(=O)[C@@H](O)[C@]2(C)[C@H]3[C@]4(O)OC[C@]35[C@H]([C@@H](C)[C@H]4O)[C@@H](OC(=O)CC(O)(C(C)C)C(C)C)C(=O)O[C@@H]5C[C@@H]12
- IC50 (HL-60 [1]): 9 nM
- EC50 (HL-60 [2]): 9 nM
- IC50 (HL-60 [3]): 9 nM
- Ratio IC50 (HL-60 [4]): 1

Structure (SMILES): CC1=CC(=O)[C@@H](O)[C@]2(C)[C@H]3[C@]4(O)OC[C@]35[C@H]([C@@H](C)[C@H]4O)[C@@H](OC(=O)C(=O)O[C@H]3C(=O)O[C@@H]4C[C@H]6C(C)=CC(=O)[C@@H](O)[C@]6(C)[C@H]6[C@]7(O)OC[C@]64[C@@H]3[C@@H](C)[C@H]7O)C(=O)O[C@@H]5C[C@@H]12.O=C(O)C(=O)O
- IC50 (HL-60 [1]): 500 nM
- EC50 (HL-60 [2]): > 1500 nM
- IC50 (HL-60 [3]): 1800 nM
- Ratio IC50 (HL-60 [4]): 3.6

Structure (SMILES): CC1=CC(=O)[C@@H](O)[C@]2(C)[C@H]3[C@]4(O)OC[C@]35[C@H]([C@@H](C)[C@H]4O)[C@@H](OC(=O)[C@H](C)CO)C(=O)O[C@@H]5C[C@@H]12
- IC50 (HL-60 [1]): 1500 nM
- EC50 (HL-60 [2]): > 6000 nM
- IC50 (HL-60 [3]): 6200 nM
- Ratio IC50 (HL-60 [4]): 4.2

Structure (SMILES): CC1=CC(=O)[C@@H](O)[C@]2(C)[C@H]3[C@]4(O)OC[C@]35[C@H]([C@@H](C)[C@H]4O)[C@@H](OC(=O)C[C@]3(O)CC(C)CCC3C(C)C)C(=O)O[C@@H]5C[C@@H]12 (stereo not given in full)
- IC50 (HL-60 [1]): 400 nM
- EC50 (HL-60 [2]): 300 nM
- IC50 (HL-60 [3]): 900 nM
- Ratio IC50 (HL-60 [4]): 2.3

Structure (SMILES): CC(=O)O[C@H]1C(=O)O[C@@H]2C[C@H]3C(C)=CC(=O)[C@@H](O)[C@]3(C)[C@H]3[C@]4(O)OC[C@]32[C@@H]1[C@@H](C)[C@H]4O [HOLACANTHONE]
- IC50 (HL-60 [1]): 200 nM
- EC50 (HL-60 [2]): 200 nM
- IC50 (HL-60 [3]): 500 nM
- Ratio IC50 (HL-60 [4]): 2.5

Structure (SMILES): CC1=CC(=O)[C@@H](O)[C@]2(C)[C@H]3[C@]4(O)OC[C@]35[C@H]([C@@H](C)[C@H]4O)[C@@H](OC(=O)C=C(C(C)C)C(C)C)C(=O)O[C@@H]5C[C@@H]12
- IC50 (HL-60 [1]): 70 nM
- EC50 (HL-60 [2]): 90 nM
- IC50 (HL-60 [3]): 130 nM
- Ratio IC50 (HL-60 [4]): 1.9

Structure (SMILES): CC1=CC(=O)[C@@H](O)[C@]2(C)[C@H]3[C@]4(O)OC[C@]35[C@H]([C@@H](C)[C@H]4O)[C@@H](O)C(=O)O[C@@H]5C[C@@H]12 [GLAUCARUBOLONE]
- IC50 (HL-60 [1]): 400 nM
- EC50 (HL-60 [2]): 1300 nM
- IC50 (HL-60 [3]): 1300 nM
- Ratio IC50 (HL-60 [4]): 3.3

Structure (SMILES): CC1=CC(=O)[C@@H](O)[C@]2(C)[C@H]3[C@@H](O)[C@H](O)[C@@]4(C)OC[C@@]35[C@@H](C[C@@H]12)OC(=O)[C@H](O)[C@@H]45 [YADANZIOLIDE C]
- IC50 (HL-60 [1]): 1500 nM
- EC50 (HL-60 [2]): 10000 nM
- IC50 (HL-60 [3]): > 10000 nM
- Ratio IC50 (HL-60 [4]): >6.7

Structure (SMILES): CC1=CC(=O)[C@@H](O)[C@]2(C)[C@H]3[C@]4(O)OC[C@]35[C@H]([C@@H](C)[C@H]4O)[C@@H](OC(=O)CC(C)(C)O)C(=O)O[C@@H]5C[C@@H]12 [SOULARUBINONE]
- IC50 (HL-60 [1]): 100 nM
- EC50 (HL-60 [2]): 200 nM
- IC50 (HL-60 [3]): 400 nM
- Ratio IC50 (HL-60 [4]): 4.2

Structure (SMILES): CC1=CC(=O)[C@@H](O)[C@]2(C)[C@H]3[C@]4(O)OC[C@]35[C@H]([C@@H](C)[C@H]4O)[C@@H](OC(=O)C3(CO)CC3)C(=O)O[C@@H]5C[C@@H]12
- IC50 (HL-60 [1]): 1000 nM
- EC50 (HL-60 [2]): 2000 nM
- IC50 (HL-60 [3]): 2800 nM
- Ratio IC50 (HL-60 [4]): 2.9

Structure (SMILES): CC1=CC(=O)[C@@H](O)[C@]2(C)[C@H]3[C@]4(O)OC[C@]35[C@H]([C@@H](C)[C@H]4O)[C@@H](OC(=O)CN(C)C)C(=O)O[C@@H]5C[C@@H]12
- IC50 (HL-60 [1]): 500 nM
- EC50 (HL-60 [2]): 500 nM
- IC50 (HL-60 [3]): 800 nM
- Ratio IC50 (HL-60 [4]): 1.6
